From ChEMBL document CHEMBL1165946, “Development of antiproliferative phenylmaleimides that activate the unfolded protein response” (Bioorg Med Chem, 2010)
pIC50: −log10 of the molar value. Activity calls are given as the source filed them. No cut-off for these calls is given here.

Tests used:
[1] = Cytotoxicity against human Hep3B cells after 48 hrs by alamar blue assay; assay type: functional, cell-based, Hep 3B2
Outline: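 HEP3B cells in EMEM with 10% heat-inactivated FBS, 2 mmol/L L-glutamine, penicillin/streptomycin, 37 °C, 5% CO2, used in exponential growth. Exposed 48 h to 1.6–50 µM of each analog. Alamar blue then added for a further 6 h at 37 °C and fluorescence read. Growth given as % treated/control; IC50 is the concentration giving 50% reduction of cell number versus untreated controls.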

[2] = Upregulation of unfolded protein response-related DDIT3 gene expression in human Hep3B cells at 10 uM after 1 hr by RT-PCR analysis relative to control; assay type: functional, cell-based; details: Hep 3B2
Outline: (§1)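 HEP3B cells treated 1 h with 10 µM analogue, compared with untreated cells. Gene expression measured by real-time PCR with SYBR chemistry and gene-specific primer pairs, triplicate wells, GAPDH as endogenous control. Analysed by the comparative Ct method and expressed as fold induction over untreated control (n = 3, SD). Significance set at p <0.05.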

[3] = Upregulation of unfolded protein response-related ATF4 gene expression in human Hep3B cells at 10 uM after 1 hr by RT-PCR analysis relative to control; assay type: functional, cell-based; details: Hep 3B2; outline: as §1
[4] = Upregulation of unfolded protein response-related HSPA1A gene expression in human Hep3B cells at 10 uM after 1 hr by RT-PCR analysis relative to control; assay type: functional, cell-based; details: Hep 3B2; outline: as §1
[5] = Upregulation of unfolded protein response-related TRIB3 gene expression in human Hep3B cells at 10 uM after 1 hr by RT-PCR analysis; assay type: functional, cell-based; details: Hep 3B2; outline: as §1
[6] = system: Hep 3B2; experiment: Effect on stress-inducible CDKN1A gene expression in human Hep3B cells at 1 to 50 uM after 1 hr by RT-PCR analysis; assay type: functional, cell-based
[7] = system: Hep 3B2; experiment: Effect on stress-inducible CHEK1 gene expression in human Hep3B cells at 1 to 50 uM after 1 hr by RT-PCR analysis; assay type: functional, cell-based
[8] = system: Hep 3B2; experiment: Effect on stress-inducible BRCA1 gene expression in human Hep3B cells at 1 to 50 uM after 1 hr by RT-PCR analysis; assay type: functional, cell-based
[9] = system: Hep 3B2; experiment: Effect on stress-inducible GADD45B gene expression in human Hep3B cells at 1 to 50 uM after 1 hr by RT-PCR analysis; assay type: functional, cell-based
[10] = target: T1, Eukaryotic translation initiation factor 2-alpha kinase 3 (Homo sapiens) (UniProt Q9NZJ5); experiment: Induction of PERK-mediated phosphorylation of eIF2alpha in human Hep3B cells at 50 uM after 1 hr by Western blot analysis; assay type: cell-based; details: Hep 3B2
T1 sequence (whole entry): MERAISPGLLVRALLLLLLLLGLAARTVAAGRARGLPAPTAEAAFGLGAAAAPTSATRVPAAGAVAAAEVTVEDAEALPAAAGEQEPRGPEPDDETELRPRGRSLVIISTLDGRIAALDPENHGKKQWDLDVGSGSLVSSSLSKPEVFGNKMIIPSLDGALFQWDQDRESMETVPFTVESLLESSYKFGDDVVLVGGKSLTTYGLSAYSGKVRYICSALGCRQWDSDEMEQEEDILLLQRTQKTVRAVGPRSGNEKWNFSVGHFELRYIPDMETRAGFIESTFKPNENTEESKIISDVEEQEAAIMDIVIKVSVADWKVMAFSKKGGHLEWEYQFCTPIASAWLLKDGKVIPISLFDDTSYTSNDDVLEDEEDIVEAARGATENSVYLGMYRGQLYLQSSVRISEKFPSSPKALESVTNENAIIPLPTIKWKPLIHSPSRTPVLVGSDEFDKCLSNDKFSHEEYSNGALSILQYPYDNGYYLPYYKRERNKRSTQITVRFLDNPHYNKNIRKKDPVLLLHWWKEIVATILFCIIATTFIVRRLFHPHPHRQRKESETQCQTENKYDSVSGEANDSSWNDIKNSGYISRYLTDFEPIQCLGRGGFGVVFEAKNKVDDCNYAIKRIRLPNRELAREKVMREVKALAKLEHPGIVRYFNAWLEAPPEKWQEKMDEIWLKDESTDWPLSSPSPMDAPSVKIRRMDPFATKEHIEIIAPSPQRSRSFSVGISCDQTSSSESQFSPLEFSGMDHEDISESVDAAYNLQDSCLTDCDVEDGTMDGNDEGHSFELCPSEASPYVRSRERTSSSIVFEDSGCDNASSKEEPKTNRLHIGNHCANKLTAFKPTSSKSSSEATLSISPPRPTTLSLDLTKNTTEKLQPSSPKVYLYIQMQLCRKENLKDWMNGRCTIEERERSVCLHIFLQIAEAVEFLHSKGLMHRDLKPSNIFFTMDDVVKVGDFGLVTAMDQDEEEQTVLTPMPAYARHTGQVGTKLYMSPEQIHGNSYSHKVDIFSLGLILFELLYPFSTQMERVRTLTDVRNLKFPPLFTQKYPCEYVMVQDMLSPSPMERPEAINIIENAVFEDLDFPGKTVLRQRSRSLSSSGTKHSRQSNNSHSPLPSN

[11] = Upregulation of unfolded protein response-related GADD34 gene expression in human Hep3B cells at 10 uM after 1 hr by RT-PCR analysis; assay type: functional, cell-based; details: Hep 3B2; outline: as §1
[12] = system: Hep 3B2; experiment: Effect on stress-inducible […] gene expression in human Hep3B cells at 1 to 50 uM after 1 hr by RT-PCR analysis; assay type: functional, cell-based
[13] = target: T1, Eukaryotic translation initiation factor 2-alpha kinase 3 (Homo sapiens); experiment: Induction of PERK-mediated phosphorylation of eIF2alpha in human Hep3B cells at 2 to 10 uM after 1 to 6 hrs by Western blot analysis; assay type: cell-based; details: Hep 3B2
[14] = system: Hep 3B2; experiment: Effect on stress-inducible MDM2 gene expression in human Hep3B cells at 1 to 50 uM after 1 hr by RT-PCR analysis; assay type: functional, cell-based

Work on COc1ccc(N2C(=O)C(SCCO)=C(SCCO)C2=O)cc1 yielded a pIC50 [1] of 5.22.
In the case of COc1ccc(-c2ccc(N3C(=O)C(SCCO)=C(SCCO)C3=O)cc2)cc1, the pIC50 [1] was 5.52.
For O=C1C(SCCO)=C(SCCO)C(=O)N1c1ccccc1, the fold change (FC) [2] was 2, the pIC50 [1] was 4.15 and the fold change (FC) [3] was 2.
Work on O=C1C(SCCO)=C(SCCO)C(=O)N1c1ccccc1I yielded a pIC50 [1] of 5.05.
Work on CN(C)c1ccc(N2C(=O)C(SCCO)=C(SCCO)C2=O)cc1 yielded a pIC50 [1] of 5.05.
Work on O=C1C(SCCO)=C(SCCO)C(=O)N1c1ccc(O)cc1 yielded a pIC50 [1] of less than 4.00.
Work on O=C1C(SCCO)=C(SCCO)C(=O)N1c1ccc(OC(F)(F)F)cc1 yielded a pIC50 [1] of 5.40.
Work on Cc1ccccc1-c1ccc(N2C(=O)C(SCCO)=C(SCCO)C2=O)cc1C yielded a fold change (FC) [2] of 2, a pIC50 [1] of 5.00 and a fold change (FC) [3] of 2.
O=C1C(SCCO)=C(SCCO)C(=O)N1c1ccc(-c2ccc([N+](=O)[O-])cc2)cc1 showed a fold change (FC) [2] of 2, a fold change (FC) [4] of 17 and a pIC50 [1] of 5.40. The fold change (FC) [3] was 2.
O=C1C(SCCO)=C(SCCO)C(=O)N1Cc1ccccc1 gave a pIC50 [1] of 5.30.
With O=C1C(SCCO)=C(SCCO)C(=O)N1CCc1ccccc1 the fold change (FC) [2] was 2, the fold change (FC) [4] was 15.3 and the pIC50 [1] was 5.70. The fold change (FC) [3] was 2.
COc1cc(OC)cc(N2C(=O)C(SCCO)=C(SCCO)C2=O)c1 showed a pIC50 [1] of 5.05.
With O=C1C(SCCO)=C(SCCO)C(=O)N1c1ccc(-c2ccccc2)cc1 the pIC50 [1] was 6.15, the Activity [5] was “Active” and the Activity [6] was “inactive”. For the same compound, the Activity [7] was “inactive”, the Activity [8] was “inactive” and the Activity [9] was “inactive”. The Activity [10] was “Toxic”, the Activity [11] was “Active” and the Activity [12] was “inactive”. For the same compound, the Activity [13] was “Active” and the Activity [14] was “inactive”.
With CC(=O)c1ccc(N2C(=O)C(SCCO)=C(SCCO)C2=O)cc1 the pIC50 [1] was 5.00.
In the case of CC(=O)Nc1ccc(N2C(=O)C(SCCO)=C(SCCO)C2=O)cc1, the fold change (FC) [2] was 2, the pIC50 [1] was less than 4.00 and the fold change (FC) [3] was 2. For the same compound, the Activity [13] was “inactive”.
Work on O=C1C(SCCO)=C(SCCO)C(=O)N1c1ccc2ccccc2c1 yielded a pIC50 [1] of 5.46.
For Cc1cc(Cl)ccc1N1C(=O)C(SCCO)=C(SCCO)C1=O, the pIC50 [1] was 5.10.
Compound O=C1C(SCCO)=C(SCCO)C(=O)N1c1cccc2ccccc12 has a pIC50 [1] of 5.40.
Compound O=C1C(SCCO)=C(SCCO)C(=O)N1c1ccc(F)cc1 has a pIC50 [1] of 5.05.
N#Cc1ccc(N2C(=O)C(SCCO)=C(SCCO)C2=O)cc1 gave a pIC50 [1] of 5.05.
O=C1C(SCCO)=C(SCCO)C(=O)N1Cc1cccc(Cl)c1 showed a pIC50 [1] of 5.60.
CCOc1ccc(N2C(=O)C(SCCO)=C(SCCO)C2=O)cc1 showed a pIC50 [1] of 5.22.
O=C1C(SCCO)=C(SCCO)C(=O)N1CCc1cccc(Cl)c1 showed a pIC50 [1] of 6.00.
Work on CCCCOc1ccc(N2C(=O)C(SCCO)=C(SCCO)C2=O)cc1 yielded a pIC50 [1] of 5.30.
In the case of COc1cccc(N2C(=O)C(SCCO)=C(SCCO)C2=O)c1, the pIC50 [1] was 5.05.
O=C1C(SCCO)=C(SCCO)C(=O)N1c1ccc(Oc2ccccc2)cc1 gave a fold change (FC) [2] of 2, a pIC50 [1] of less than 4.00 and a fold change (FC) [3] of 2.
With O=C1C(SCCO)=C(SCCO)C(=O)N1c1ccccc1F the pIC50 [1] was 5.05.
O=C1C(SCCO)=C(SCCO)C(=O)N1c1ccc(Cl)cc1 gave a pIC50 [1] of 5.15.
O=C1C(SCCO)=C(SCCO)C(=O)N1c1ccc2cc3ccccc3cc2c1 showed a pIC50 [1] of 5.74.
Cc1cccc(N2C(=O)C(SCCO)=C(SCCO)C2=O)c1 showed a pIC50 [1] of 5.15.
